Assay results reported in ChEMBL document CHEMBL1649143, “In vitro activities of fluconazole and voriconazole against clinical isolates of Candida spp. determined by disk diffusion testing in Turin, Italy” (2009).
In brackets after ≈: the same amount, converted by molar mass.

How the values were obtained:
[1] = Antifungal activity against Candida holmii assessed as percent susceptible isolates at 1 ug/disc by CLSI M44-A disk diffusion method; format: functional; conditions: Kazachstania exigua
Outline: (§1)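 Agar disk diffusion per CLSI M44-A on clinical Candida isolates collected in Turin, Italy; 1,024 isolates tested in total. Each isolate was classed as susceptible (S), susceptible-dose dependent (SDD) or resistant (R), and the percentage of isolates per species in each category was reported.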

Pichia fermentans = test: Antifungal activity against Candida lambica assessed as percent susceptible isolates at 1 ug/disc by CLSI M44-A disk diffusion method; format: functional; outline: as §1
[2] = Antifungal activity against Candida humicola assessed as percent susceptible isolates at 1 ug/disc by CLSI M44-A disk diffusion method; format: functional; outline: as §1
Nakaseomyces glabratus [3] = test: Antifungal activity against Candida glabrata by reference dilution method; format: functional
Pichia norvegensis [4] = test: Antifungal activity against Candida norvegensis by reference dilution method; format: functional
Kluyveromyces marxianus [5] = test: Antifungal activity against Candida kefyr assessed as percent susceptible isolates at 1 ug/disc by CLSI M44-A disk diffusion method; format: functional; outline: as §1
Candida tropicalis [6] = test: Antifungal activity against Candida tropicalis assessed as percent resistant isolates at 1 ug/disc by CLSI M44-A disk diffusion method; format: functional; outline: as §1
Candida parapsilosis [7] = test: Antifungal activity against Candida parapsilosis by reference dilution method; format: functional; conditions: Lodderomyces parapsilosis
Candida parapsilosis [8] = test: Antifungal activity against Candida parapsilosis assessed as percent susceptible isolates at 1 ug/disc by CLSI M44-A disk diffusion method; format: functional; outline: as §1
Kluyveromyces marxianus [9] = test: Antifungal activity against Candida kefyr by reference dilution method; format: functional
Candida albicans [10] = test: Antifungal activity against Candida albicans by reference dilution method; format: functional
Pichia kudriavzevii [11] = test: Antifungal activity against Candida krusei by reference dilution method; format: functional
Pichia kudriavzevii [12] = test: Antifungal activity against Candida krusei assessed as percent resistant isolates at 1 ug/disc by CLSI M44-A disk diffusion method; format: functional; outline: as §1
Pichia kudriavzevii [13] = test: Antifungal activity against Candida krusei assessed as percent susceptible isolates at 1 ug/disc by CLSI M44-A disk diffusion method; format: functional; outline: as §1
Candida tropicalis [14] = test: Antifungal activity against Candida tropicalis assessed as dose dependent percent susceptible isolates at 1 ug/disc by CLSI M44-A disk diffusion method; format: functional; outline: as §1
Pichia kudriavzevii [15] = test: Antifungal activity against Candida krusei assessed as dose dependent percent susceptible isolates at 1 ug/disc by CLSI M44-A disk diffusion method; format: functional; outline: as §1
Nakaseomyces glabratus [16] = test: Antifungal activity against Candida glabrata assessed as dose dependent percent susceptible isolates at 1 ug/disc by CLSI M44-A disk diffusion method; format: functional; outline: as §1
Nakaseomyces glabratus [17] = test: Antifungal activity against Candida glabrata assessed as percent susceptible isolates at 1 ug/disc by CLSI M44-A disk diffusion method; format: functional; outline: as §1
Candida tropicalis [18] = test: Antifungal activity against Candida tropicalis by reference dilution method; format: functional
Pichia norvegensis [19] = test: Antifungal activity against Candida norvegensis assessed as percent susceptible isolates at 1 ug/disc by CLSI M44-A disk diffusion method
Nakaseomyces glabratus [20] = test: Antifungal activity against Candida glabrata assessed as percent resistant isolates at 1 ug/disc by CLSI M44-A disk diffusion method; format: functional; outline: as §1
Candida albicans [21] = test: Antifungal activity against Candida albicans assessed as percent susceptible isolates at 1 ug/disc by CLSI M44-A disk diffusion method; format: functional; outline: as §1
[Candida] intermedia = Antifungal activity against Candida intermedia assessed as percent susceptible isolates at 1 ug/disc by CLSI M44-A disk diffusion method; format: functional, Sungouiella intermedia; outline: as §1
Pichia norvegensis [22] = test: Antifungal activity against Candida norvegensis assessed as percent dose dependent percent susceptible isolates at 1 ug/disc by CLSI M44-A disk diffusion method; format: functional; outline: as §1
Kluyveromyces marxianus [23] = test: Antifungal activity against Candida kefyr assessed as percent dose dependent percent susceptible isolates at 1 ug/disc by CLSI M44-A disk diffusion method; format: functional; outline: as §1
Candida = test: Antifungal activity against Candida sp. by reference dilution method; format: functional
Diutina rugosa = test: Antifungal activity against Candida rugosa assessed as percent susceptible isolates at 1 ug/disc by CLSI M44-A disk diffusion method; format: functional; outline: as §1
Candida tropicalis [24] = test: Antifungal activity against Candida tropicalis assessed as percent susceptible isolates at 1 ug/disc by CLSI M44-A disk diffusion method; format: functional; outline: as §1
Clavispora lusitaniae = test: Antifungal activity against Candida lusitaniae assessed as percent susceptible isolates at 1 ug/disc by CLSI M44-A disk diffusion method; format: functional; outline: as §1
[25] = Antifungal activity against Candida membranifaciens assessed as percent susceptible isolates at 1 ug/disc by CLSI M44-A disk diffusion method; format: functional; outline: as §1
Cyberlindnera jadinii = test: Antifungal against Candida utilis assessed as percent susceptible isolates at 1 ug/disc by CLSI M44-A disk diffusion method; format: functional; outline: as §1

SMILES: C[C@@H](c1ncncc1F)[C@](O)(Cn1cncn1)c1ccc(F)cc1F [VORICONAZOLE]
- Activity [1]: 100%
- Activity (Pichia fermentans): 100%
- Activity [2]: 100%
- MIC50 (Nakaseomyces glabratus [3]): 0.25 µg/mL (≈ 0.716 µM)
- MIC90 (Nakaseomyces glabratus [3]): 4 µg/mL (≈ 11.5 µM)
- MIC50 (Pichia norvegensis [4]): 0.25 µg/mL (≈ 0.716 µM)
- MIC90 (Pichia norvegensis [4]): 1 µg/mL (≈ 2.86 µM)
- Activity (Kluyveromyces marxianus [5]): 96%
- Activity (Candida tropicalis [6]): 7%
- MIC50 (Candida parapsilosis [7]): 0.06 µg/mL (≈ 0.172 µM)
- MIC90 (Candida parapsilosis [7]): 0.12 µg/mL (≈ 0.344 µM)
- Activity (Candida parapsilosis [8]): 100%
- MIC (Kluyveromyces marxianus [9]): 0.008 µg/mL (≈ 0.0229 µM)
- MIC50 (Kluyveromyces marxianus [9]): 0.01 µg/mL (≈ 0.0286 µM)
- MIC90 (Kluyveromyces marxianus [9]): 0.06 µg/mL (≈ 0.172 µM)
- MIC50 (Candida albicans [10]): 0.06 µg/mL (≈ 0.172 µM)
- MIC90 (Candida albicans [10]): 0.12 µg/mL (≈ 0.344 µM)
- MIC50 (Pichia kudriavzevii [11]): 0.5 µg/mL (≈ 1.43 µM)
- MIC90 (Pichia kudriavzevii [11]): 2 µg/mL (≈ 5.73 µM)
- Activity (Pichia kudriavzevii [12]): 4%
- Activity (Pichia kudriavzevii [13]): 92%
- Activity (Candida tropicalis [14]): 3%
- Activity (Pichia kudriavzevii [15]): 4%
- Activity (Nakaseomyces glabratus [16]): 3%
- Activity (Nakaseomyces glabratus [17]): 87%
- MIC50 (Candida tropicalis [18]): 0.12 µg/mL (≈ 0.344 µM)
- MIC90 (Candida tropicalis [18]): 2 µg/mL (≈ 5.73 µM)
- Activity (Pichia norvegensis [19]): 93%
- Activity (Nakaseomyces glabratus [20]): 11%
- Activity (Candida albicans [21]): 99.8%
- Activity ([Candida] intermedia): 100%
- Activity (Pichia norvegensis [22]): 7%
- Activity (Kluyveromyces marxianus [23]): 4%
- MIC50 (Candida): 0.06 µg/mL (≈ 0.172 µM)
- MIC90 (Candida): 1 µg/mL (≈ 2.86 µM)
- Activity (Diutina rugosa): 100%
- Activity (Candida tropicalis [24]): 90%
- Activity (Clavispora lusitaniae): 100%
- Activity [25]: 100%
- Activity (Cyberlindnera jadinii): 100%
